HTRA1 inh: inhibitors of human serine peptidase HTRA1; Q92743; recombinant HTRA1, FP-rhodamine activity-based probe, fluorescence polarization; inhibition, % at 5.96 µM; hit rate 0.5% among 340,000; AID 504803; in the data active = inhibition above about 36%;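 also: 0% = enzyme with DMSO and 100% = wells lacking enzyme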
Target sequence (Q92743 whole entry, looked up): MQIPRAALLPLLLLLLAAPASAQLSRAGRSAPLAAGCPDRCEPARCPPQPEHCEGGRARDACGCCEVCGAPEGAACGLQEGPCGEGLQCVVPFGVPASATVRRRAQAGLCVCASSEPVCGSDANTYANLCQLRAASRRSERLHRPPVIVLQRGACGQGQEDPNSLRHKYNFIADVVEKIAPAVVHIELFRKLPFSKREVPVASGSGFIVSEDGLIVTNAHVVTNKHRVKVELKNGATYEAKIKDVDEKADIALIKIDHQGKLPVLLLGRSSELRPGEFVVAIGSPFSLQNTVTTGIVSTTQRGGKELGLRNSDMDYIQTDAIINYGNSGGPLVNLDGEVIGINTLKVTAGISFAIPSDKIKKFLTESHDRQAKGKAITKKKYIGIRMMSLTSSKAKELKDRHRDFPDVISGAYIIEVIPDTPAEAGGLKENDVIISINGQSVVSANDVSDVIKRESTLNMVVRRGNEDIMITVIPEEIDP
TCR CD3 inh: inhibitors of human TCR-CD3 interaction; TAMRA-labeled TCR probe fluorescence, biochemical; inhibition, % at 9.4 µM; hit rate 0.37% among 360,000; AID 651800; in the data active = inhibition above about 19%;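 also: recombinant mutant TCR 2C K166C tagged with TAMRA read by polarization; 0% = receptor in buffer alone and 100% = receptor with positive control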
Tn6 DDE FP: inhibitors of Tn6 peptide binding to human fibrin DD(E) | inhibition, % at 8.3 µM | P02675 | Fibrin DD(E) TRITC-Tn6 fluorescence polarization displacement | hit rate 0.21% among 370,000;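 active = inhibition above a per-campaign cutoff: mean of compounds within control limits plus 3 SD, cut at about 15% in these data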;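 also: 0% = median of all compound wells on the plate and 100% = blocking peptide control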
mABHD4 FP: inhibits mouse alpha/beta hydrolase domain 4; purified mABHD4, FP-Rh probe fluorescence polarization; hit rate 0.54% among 370,000; Q8VD66; inhibition, % at 8.92 µM;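 active = inhibition exceeding the mean over every tested compound plus 3 SD, cut at about 30% in these data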;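 also: 0% = plate median of compound wells and 100% = S159A mutant with DMSO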
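Test system: mABHD4 protein; Read-out basis: % inhibition; Incubation: 45 min + 60 min at 25 °C; Repeats: single replicate; Technique: fluorescence polarization with parallel and perpendicular emission, 525/598 nm; Compound: 8.92 µM, single dose; Benchmarks: full inhibition S159A mutant plus DMSO, zero as sample-well median.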
DDE Tn7 FP inh: DD(E)-Tn7 binding inhibition, primary FP screen; FP displacement of FITC-Tn7 peptide from fibrin DD(E); 0% = median of compound wells per plate; inhibition, % at 8.3 µM; hit rate 0.13% among 370,000;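 active = inhibition above the mean of compounds falling within the control limits plus 3 SD of them, cut at about 14% in these data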;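 also: 0% = plate median of compound wells and 100% = 10 µM Aha-Tn7 peptide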
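System: human fibrin DD(E); quantity: Fibrin-DD(E) at 2 µM final; also added: fluorescent Tn7 probe at 0.1 µM; compound dosing: single nominal test concentration of 8.3 µM per compound; schedule: 10 min preincubation, 3 h with tracer, room temperature; detection: fluorescence polarization of the labelled Tn7 tracer; repeats: one replicate per compound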
HTRA1 conf: HTRA1 (human) inhibition, confirmation | shares compounds with HTRA1 inh | recombinant HTRA1, FP-rhodamine activity-based probe, fluorescence polarization | inhibition, % at 5.96 µM | hit rate 66% among 1,600;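 active = mean inhibition over three repeats above a set limit taken from the earlier primary screen, cut at about 37% in these data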;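 also: 0% = HTRA1 with DMSO and 100% = wells lacking HTRA1; inhibitors block probe binding so polarization drops and inhibition rises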
The depositor's hits bear a star. The list is not random: actives were taken first. Their share in the collection is about 1.3%.

How did CCN(CC)Cc1cc(Nc2c3ccccc3nc3c4ccccc4n(C)c23)cc(CN(CC)CC)c1O do in these assays?
HTRA1 inh: 38*; TCR CD3 inh: 9; Tn6 DDE FP: -4; mABHD4 FP: 33*; DDE Tn7 FP inh: -7; HTRA1 conf: 18

What do the screens show for `COCCNC(=O)CC(c1ccccc1)c1ccccc1`?
HTRA1 inh: -1; TCR CD3 inh: 8; Tn6 DDE FP: -1; mABHD4 FP: 1; DDE Tn7 FP inh: 9

How did CCC(=O)NC(c1ccc(OC)c(OC)c1)c1cc(Cl)c2cccnc2c1O (stereo unspecified) do in these assays?
HTRA1 inh: 52*; TCR CD3 inh: -1; Tn6 DDE FP: 11; mABHD4 FP: 7; DDE Tn7 FP inh: 4; HTRA1 conf: 81*

What do the screens show for `CC1CCN(C2=C(NS(=O)(=O)c3ccccc3)C(=O)c3ccccc3C2=O)CC1`?
HTRA1 inh: 25; TCR CD3 inh: 8; Tn6 DDE FP: 2; mABHD4 FP: 20; DDE Tn7 FP inh: -10

What do the screens show for `N/C(=N\OS(=O)(=O)c1ccccc1)c1ccncc1`?
HTRA1 inh: 4; TCR CD3 inh: 5; Tn6 DDE FP: 2; mABHD4 FP: 0; DDE Tn7 FP inh: 4

How did CCN(CC)S(=O)(=O)c1cccc(N2CC(O)=C(c3ccccc3)C2=N)c1 do in these assays?
HTRA1 inh: 1; TCR CD3 inh: 6; Tn6 DDE FP: -1; mABHD4 FP: -3; DDE Tn7 FP inh: 11

What do the screens show for `CCOC(=O)C1Nc2ccc(OC(F)(F)F)cc2C2C=CCC12` (stereo unspecified)?
HTRA1 inh: 58*; TCR CD3 inh: -1; Tn6 DDE FP: 4; mABHD4 FP: 11; DDE Tn7 FP inh: 1; HTRA1 conf: 55*

How did O=C(Oc1c(CN2CCOCC2)cc(Cl)c2cccnc12)c1ccccc1Cl do in these assays?
HTRA1 inh: 37*; TCR CD3 inh: -5; Tn6 DDE FP: -3; mABHD4 FP: 12; DDE Tn7 FP inh: -5; HTRA1 conf: 39*

Results for Cc1noc2ncnc(Sc3ccc(Br)cc3)c12 ?
HTRA1 inh: 2; TCR CD3 inh: 5; Tn6 DDE FP: -3; mABHD4 FP: -2; DDE Tn7 FP inh: -3

What do the screens show for `CC(C)C[C@H]1CN=C(N(C)C)N1CCCCc1ccccc1`?
HTRA1 inh: 3; TCR CD3 inh: 3; Tn6 DDE FP: 10; mABHD4 FP: -2; DDE Tn7 FP inh: -1

What do the screens show for `CC(OC(=O)c1ccc(Cl)nc1)C(=O)NC1CCCC1` (stereo unspecified)?
HTRA1 inh: -1; TCR CD3 inh: -5; Tn6 DDE FP: -6; mABHD4 FP: 0; DDE Tn7 FP inh: 3

Results for COc1cc(C(=O)Oc2c(CN3CCOCC3)cc(Cl)c3cccnc23)cc(OC)c1OC ?
HTRA1 inh: 50*; HTRA1 conf: 71*

How did Cc1ccc(C)c(Cn2c(CN(C)Cc3ccccc3)nc3c2c(=O)n(C)c(=O)n3C)c1 do in these assays?
HTRA1 inh: -3; TCR CD3 inh: -1; Tn6 DDE FP: -2; mABHD4 FP: -6; DDE Tn7 FP inh: 1

Results for Nc1ncnc(Oc2cccc3cccnc23)c1[N+](=O)[O-] ?
HTRA1 inh: 40*; TCR CD3 inh: -5; Tn6 DDE FP: -7; mABHD4 FP: -7; DDE Tn7 FP inh: -1; HTRA1 conf: 34

What do the screens show for `COc1ccc2c(c1)c(C(=O)N/N=C/c1ccc(O)c(O)c1)c(C)n2C`?
HTRA1 inh: 43*; TCR CD3 inh: 5; Tn6 DDE FP: -10; mABHD4 FP: 16; DDE Tn7 FP inh: 0; HTRA1 conf: 64*

What do the screens show for `O=C(Cc1ccccc1)NN1C(=O)C2C3C=CC(C4CC34)C2C1=O` (stereo unspecified)?
HTRA1 inh: -1; TCR CD3 inh: 5; Tn6 DDE FP: 10; mABHD4 FP: -1; DDE Tn7 FP inh: -2

Results for CCOC(=O)/C(=N\Nc1ccc(OC)cc1)c1csc(Nc2ccccc2)n1 ?
HTRA1 inh: 43*; TCR CD3 inh: 5; Tn6 DDE FP: -7; mABHD4 FP: 13; DDE Tn7 FP inh: -9; HTRA1 conf: 28

Results for Cc1cc2c(N=O)c(NO)ccc2[nH]1 ?
HTRA1 inh: 40*; HTRA1 conf: 74*

What do the screens show for `COc1ccc2c(c1)-c1ccccc1S(=O)(=O)N(C)C2`?
HTRA1 inh: 2; TCR CD3 inh: 8; Tn6 DDE FP: 3; mABHD4 FP: 1; DDE Tn7 FP inh: 12

How did CCC(=O)NC(c1ccc(C)cc1)c1cc(Cl)c2cccnc2c1O (stereo unspecified) do in these assays?
HTRA1 inh: 62*; HTRA1 conf: 76*

Results for O=C(COc1ccc(F)cc1)Nc1ccc(S(=O)(=O)Nc2ncccn2)cc1 ?
HTRA1 inh: 6; TCR CD3 inh: 5; Tn6 DDE FP: 4; mABHD4 FP: 2; DDE Tn7 FP inh: 1

How did Cc1ccc2[nH]c(O)c(N=NC(=O)c3ccc(NS(=O)(=O)c4cccs4)cc3)c2c1 do in these assays?
HTRA1 inh: 6; TCR CD3 inh: 8; Tn6 DDE FP: -6; mABHD4 FP: 10; DDE Tn7 FP inh: -2

How did O=C(NC1CC1)C1Nc2ccc(OC(F)(F)F)cc2C2C=CCC12 (stereo unspecified) do in these assays?
HTRA1 inh: 48*; TCR CD3 inh: -12; Tn6 DDE FP: 2; mABHD4 FP: 28; DDE Tn7 FP inh: -5; HTRA1 conf: -3

What do the screens show for `O=C(Oc1cc(=O)oc2ccccc12)c1ccco1`?
HTRA1 inh: -1; TCR CD3 inh: 4; Tn6 DDE FP: -2; mABHD4 FP: -20; DDE Tn7 FP inh: 5

How did O=C(Nc1cccc(F)c1)c1ccc(S(=O)(=O)NCC2CCCO2)cc1 (stereo unspecified) do in these assays?
HTRA1 inh: -5; TCR CD3 inh: 6; Tn6 DDE FP: -11; mABHD4 FP: -4; DDE Tn7 FP inh: 1

What do the screens show for `C=CCN(CC=C)Cc1nc(N)nc(Nc2ccccc2C)n1`?
HTRA1 inh: 3; TCR CD3 inh: 0; Tn6 DDE FP: 1; mABHD4 FP: 4; DDE Tn7 FP inh: 6

What do the screens show for `O=C(O)C1=C2C(=O)Nc3cccc(c32)C2(C1)C(=O)Nc1ccccc12` (stereo unspecified)?
HTRA1 inh: 37*; TCR CD3 inh: 0; Tn6 DDE FP: -7; mABHD4 FP: 33*; DDE Tn7 FP inh: 5; HTRA1 conf: 12

How did CCC(C)NC(=O)CSc1nc2ccccc2c(=O)n1Cc1ccc(OC)cc1 (stereo unspecified) do in these assays?
HTRA1 inh: 1; TCR CD3 inh: 3; Tn6 DDE FP: 9; mABHD4 FP: -4; DDE Tn7 FP inh: 0

What do the screens show for `O=C(NC(=S)Nc1ccc(N2CCOCC2)cc1)c1ccco1`?
HTRA1 inh: -2; TCR CD3 inh: -1; Tn6 DDE FP: -2; mABHD4 FP: 6; DDE Tn7 FP inh: -1

Assay outcomes deposited in PubChem by The Scripps Research Institute Molecular Screening Center.
